pKi: −log10 of the molar value. Active and inactive are the calls of the source. The calls are words filed in the database; no cut-off is given here.
Columns and labels:
[1] = tested on: HUVEC; assay: Stimulation of angiogenesis of HUVEC assessed as increase in cord length formation after 36 hrs by Matrigel based tube formation assay; format: functional, cell-based; conditions: Homo sapiens
Procedure, shortened: (§1)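 HUVEC or CB1 siRNA-knockdown HUVEC at 90% confluence harvested with versene, spun 600g 5 min, resuspended in serum-free RPMI 1640 with drug (optionally 1 µM O-1918); 40 000 cells/well on gelled 1:1 RPMI/Matrigel, with or without UV irradiation, 36 h at 37 °C. Fixed with Diff-Quick; total tube length from three random 10× fields; triplicate, three experiments; percent increase over vehicle, mean ± SEM; bFGF 5 ng/mL positive control.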

[2] = tested on: HUVEC; assay: Stimulation of angiogenesis of irradiated HUVEC assessed as increase in cord length formation after 36 hrs by Matrigel based tube formation assay; format: functional, cell-based; conditions: Homo sapiens; procedure, shortened: as §1
[3] = molecular target: Matrix metalloproteinase-9 (Homo sapiens) (UniProt P14780); assay: Stimulation of MMP9 activity in CB1 receptor knockout HUVEC assessed as increase in enzyme activity at 1 uM relative to control; format: cell-based
Matrix metalloproteinase-9 (Homo sapiens), sequence (P14780 whole entry): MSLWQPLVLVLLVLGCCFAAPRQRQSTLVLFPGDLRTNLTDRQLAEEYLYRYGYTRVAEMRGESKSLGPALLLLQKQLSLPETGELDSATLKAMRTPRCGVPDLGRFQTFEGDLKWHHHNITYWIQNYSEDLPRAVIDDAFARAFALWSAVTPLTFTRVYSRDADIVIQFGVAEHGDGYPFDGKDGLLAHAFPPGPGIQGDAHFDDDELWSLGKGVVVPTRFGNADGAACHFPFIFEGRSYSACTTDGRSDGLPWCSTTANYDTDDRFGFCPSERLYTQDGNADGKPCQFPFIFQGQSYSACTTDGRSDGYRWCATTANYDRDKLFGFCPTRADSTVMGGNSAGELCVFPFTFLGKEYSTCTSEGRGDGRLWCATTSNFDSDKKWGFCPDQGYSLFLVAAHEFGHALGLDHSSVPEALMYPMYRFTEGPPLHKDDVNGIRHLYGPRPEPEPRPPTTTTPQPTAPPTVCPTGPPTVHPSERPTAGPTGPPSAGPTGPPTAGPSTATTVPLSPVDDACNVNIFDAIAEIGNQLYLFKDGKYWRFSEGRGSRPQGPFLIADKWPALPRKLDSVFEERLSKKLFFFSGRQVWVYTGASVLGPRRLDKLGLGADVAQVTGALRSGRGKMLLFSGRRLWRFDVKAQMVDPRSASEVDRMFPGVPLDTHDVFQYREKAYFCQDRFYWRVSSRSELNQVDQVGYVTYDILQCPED
Procedure, shortened: (§2)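 HUVEC or CB1 siRNA-knockdown HUVEC (electroporated, 1.5 µg siRNA) grown to 90% confluence in six-well plates, treated with drug (optionally with 1 µM O-1918) with or without UV irradiation (1-15 min, 280-315 nm), 24 h at 37 °C. Conditioned media mixed with DQ gelatin (6 µg/mL), 24 h at 37 °C dark; fluorescence 485/530 nm against collagenase standard curve; triplicate; percent over vehicle, mean ± SEM of three experiments.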

[4] = molecular target: 72 kDa type IV collagenase (Homo sapiens) (UniProt P08253); assay: Stimulation of MMP2 activity in CB1 receptor knockout HUVEC assessed as increase in enzyme activity in presence of 1 uM anandamide receptor antagonist O-1918 relative to control; format: functional, cell-based; procedure, shortened: as §2
72 kDa type IV collagenase (Homo sapiens), sequence (P08253 110-660 limits assumed): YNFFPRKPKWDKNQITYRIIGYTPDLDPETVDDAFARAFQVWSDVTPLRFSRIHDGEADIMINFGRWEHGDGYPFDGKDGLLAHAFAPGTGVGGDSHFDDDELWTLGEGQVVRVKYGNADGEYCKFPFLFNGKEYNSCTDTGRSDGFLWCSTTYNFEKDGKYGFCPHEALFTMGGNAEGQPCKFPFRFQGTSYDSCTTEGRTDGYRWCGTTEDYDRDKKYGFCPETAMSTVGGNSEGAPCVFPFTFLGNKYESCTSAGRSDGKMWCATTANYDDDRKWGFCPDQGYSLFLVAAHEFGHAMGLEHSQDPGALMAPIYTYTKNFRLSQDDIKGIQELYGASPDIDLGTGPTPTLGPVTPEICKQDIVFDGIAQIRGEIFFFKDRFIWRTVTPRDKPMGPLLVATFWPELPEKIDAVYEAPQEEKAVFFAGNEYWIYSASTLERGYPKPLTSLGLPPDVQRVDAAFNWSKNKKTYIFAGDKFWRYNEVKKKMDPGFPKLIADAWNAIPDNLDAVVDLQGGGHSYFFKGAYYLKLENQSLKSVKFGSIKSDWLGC

[5] = molecular target: Matrix metalloproteinase-9 (Homo sapiens) (UniProt P14780); assay: Stimulation of MMP9 activity in CB1 receptor knockout HUVEC assessed as increase in enzyme activity in presence of 1 uM anandamide receptor antagonist O-1918 relative to control; format: functional, cell-based; procedure, shortened: as §2
[6] = tested on: HUVEC; assay: Increase in cell migration of irradiated HUVEC at 10 nM relative to control; format: functional, Homo sapiens
Procedure, shortened: (§3)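 Cells harvested with versene, resuspended in RPMI 1640 with 0.1% BSA; 30 000 cells loaded in bottom well of 48-well microchemotaxis chamber under collagen IV-coated (0.1 mg/mL) 10 µm polyester filter, inverted 2 h at 37 °C; upper wells given drug in RPMI/0.1% BSA, 6 h at 37 °C. Filters fixed and stained with Diff-Quick; migrated cells counted at well centre, ×20. UV irradiation 1-15 min at 280-315 nm, 10 in. distance.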

[7] = tested on: HUVEC; assay: Increase in cell migration of irradiated HUVEC at 100 nM relative to control; format: functional, Homo sapiens; procedure, shortened: as §3
[8] = tested on: HUVEC; assay: Increase in cell migration of irradiated HUVEC at 1 uM relative to control; format: functional, Homo sapiens; procedure, shortened: as §3
[9] = tested on: HUVEC; assay: Stimulation of angiogenesis of irradiated CB1 receptor knockout HUVEC assessed as increase in cord length formation after 36 hrs at 10 nM by Matrigel based tube formation assay; format: functional, Homo sapiens; procedure, shortened: as §1
[10] = tested on: HUVEC; assay: Stimulation of angiogenesis of irradiated CB1 receptor knockout HUVEC assessed as increase in cord length formation after 36 hrs at 100 nM by Matrigel based tube formation assay; format: functional, Homo sapiens; procedure, shortened: as §1
[11] = tested on: HUVEC; assay: Stimulation of angiogenesis of irradiated CB1 receptor knockout HUVEC assessed as increase in cord length formation after 36 hrs at 1 uM by Matrigel based tube formation assay; format: functional, Homo sapiens; procedure, shortened: as §1
[12] = tested on: HUVEC; assay: Stimulation of angiogenesis of CB1 receptor knockout HUVEC assessed as increase in cord length formation after 36 hrs by Matrigel based tube formation assay; format: functional, Homo sapiens; procedure, shortened: as §1
[13] = tested on: HUVEC; assay: Stimulation of angiogenesis of irradiated CB1 receptor knockout HUVEC assessed as increase in cord length formation after 36 hrs at 1 uM in presence of 1 uM anandamide receptor antagonist O-1918 by Matrigel based tube formation assay; format: functional, cell-based; conditions: Homo sapiens; procedure, shortened: as §1
[14] = tested on: HUVEC; assay: Stimulation of angiogenesis of CB1 receptor knockout irradiated HUVEC assessed as increase in cord length formation after 36 hrs by Matrigel based tube formation assay; format: functional, cell-based; conditions: Homo sapiens; procedure, shortened: as §1
[15] = molecular target: 72 kDa type IV collagenase (Homo sapiens) (UniProt P08253); assay: Stimulation of MMP2 activity in HUVEC assessed as increase in enzyme activity at 10 nM relative to control; format: cell-based; procedure, shortened: as §2
[16] = molecular target: Matrix metalloproteinase-9 (Homo sapiens) (UniProt P14780); assay: Stimulation of MMP9 activity in HUVEC assessed as increase in enzyme activity at 10 nM relative to control; format: cell-based; procedure, shortened: as §2
[17] = molecular target: 72 kDa type IV collagenase (Homo sapiens) (UniProt P08253); assay: Stimulation of MMP2 activity in HUVEC assessed as increase in enzyme activity at 100 nM relative to control; procedure, shortened: as §2
[18] = molecular target: Matrix metalloproteinase-9 (Homo sapiens) (UniProt P14780); assay: Stimulation of MMP9 activity in HUVEC assessed as increase in enzyme activity at 100 nM relative to control; procedure, shortened: as §2
[19] = molecular target: 72 kDa type IV collagenase (Homo sapiens) (UniProt P08253); assay: Stimulation of MMP2 activity in HUVEC assessed as increase in enzyme activity at 1 uM relative to control; procedure, shortened: as §2
[20] = molecular target: Matrix metalloproteinase-9 (Homo sapiens) (UniProt P14780); assay: Stimulation of MMP9 activity in HUVEC assessed as increase in enzyme activity at 1 uM relative to control; format: cell-based; procedure, shortened: as §2
[21] = molecular target: 72 kDa type IV collagenase (Homo sapiens) (UniProt P08253); assay: Stimulation of MMP2 activity in CB1 receptor knockout HUVEC assessed as increase in enzyme activity at 10 nM relative to control; format: cell-based; procedure, shortened: as §2
[22] = molecular target: Matrix metalloproteinase-9 (Homo sapiens) (UniProt P14780); assay: Stimulation of MMP9 activity in CB1 receptor knockout HUVEC assessed as increase in enzyme activity at 10 nM relative to control; procedure, shortened: as §2
[23] = molecular target: 72 kDa type IV collagenase (Homo sapiens) (UniProt P08253); assay: Stimulation of MMP2 activity in CB1 receptor knockout HUVEC assessed as increase in enzyme activity at 100 nM relative to control; format: cell-based; procedure, shortened: as §2
[24] = molecular target: Matrix metalloproteinase-9 (Homo sapiens) (UniProt P14780); assay: Stimulation of MMP9 activity in CB1 receptor knockout HUVEC assessed as increase in enzyme activity at 100 nM relative to control; procedure, shortened: as §2
[25] = molecular target: 72 kDa type IV collagenase (Homo sapiens) (UniProt P08253); assay: Stimulation of MMP2 activity in CB1 receptor knockout HUVEC assessed as increase in enzyme activity at 1 uM relative to control; format: cell-based; procedure, shortened: as §2
[26] = molecular target: Cannabinoid receptor 1 (Homo sapiens, UniProt P21554); assay: Displacement of [3H]CP-55-940 from human recombinant CB1 receptor expressed in COS cells; format: cell-based
Cannabinoid receptor 1, sequence (P21554 whole entry): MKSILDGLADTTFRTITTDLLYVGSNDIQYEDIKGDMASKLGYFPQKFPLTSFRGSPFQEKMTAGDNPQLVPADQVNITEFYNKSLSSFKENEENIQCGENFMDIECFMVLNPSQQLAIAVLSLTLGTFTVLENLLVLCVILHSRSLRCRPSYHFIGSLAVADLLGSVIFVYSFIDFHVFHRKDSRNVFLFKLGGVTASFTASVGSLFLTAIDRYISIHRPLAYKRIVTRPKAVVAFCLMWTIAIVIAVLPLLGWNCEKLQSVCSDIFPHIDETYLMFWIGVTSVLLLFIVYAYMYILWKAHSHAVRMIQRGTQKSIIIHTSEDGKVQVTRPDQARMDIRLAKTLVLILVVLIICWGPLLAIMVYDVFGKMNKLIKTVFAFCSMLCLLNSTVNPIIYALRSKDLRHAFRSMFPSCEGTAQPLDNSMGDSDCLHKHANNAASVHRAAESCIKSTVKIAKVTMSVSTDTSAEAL

[27] = molecular target: Cannabinoid receptor 2 (Homo sapiens, UniProt P34972); assay: Displacement of [3H]CP-55-940 from human recombinant CB2 receptor expressed in COS cells; format: cell-based
Cannabinoid receptor 2, sequence (P34972 whole entry): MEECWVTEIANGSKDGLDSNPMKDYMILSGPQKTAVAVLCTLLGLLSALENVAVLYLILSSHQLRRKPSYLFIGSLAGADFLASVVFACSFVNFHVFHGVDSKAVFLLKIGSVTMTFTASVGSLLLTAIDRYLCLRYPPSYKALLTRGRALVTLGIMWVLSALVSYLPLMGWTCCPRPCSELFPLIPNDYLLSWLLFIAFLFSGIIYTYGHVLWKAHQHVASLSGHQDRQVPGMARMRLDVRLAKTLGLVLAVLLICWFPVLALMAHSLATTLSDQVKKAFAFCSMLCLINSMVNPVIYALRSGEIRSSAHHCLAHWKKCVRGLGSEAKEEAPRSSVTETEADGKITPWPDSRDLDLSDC

Row | SMILES | Activity [3] | Activity [4] | Activity [5] | Activity [6] [%] | Activity [7] [%] | Activity [8] [%] | Activity [14] | Activity [15] | Activity [16] | Activity [17] | Activity [18] | Activity [19] | Activity [20] | Activity [21] | Activity [22] | Activity [23] | Activity [24] | Activity [25] | other results
1 | C[C@H](CO)NC(=O)CCC/C=C\C/C=C\C/C=C\C/C=C\CCOC(=O)c1cc(I)ccc1N=[N+]=[N-] | inactive | inactive | inactive | 18 | 35 | 54 | Dose-dependent effect | inactive | inactive | inactive | inactive | inactive | inactive | inactive | inactive | inactive | inactive | inactive | Activity [1]: Dose-dependent effect; Activity [2]: Active; Activity [9]: 21%; Activity [10]: 30%; Activity [11]: 47%; Activity [12]: 8%; Activity [13]: inactive
2 | C[C@H](CO)NC(=O)CCC/C=C\C/C=C\C/C=C\C/C=C\CCOC(=O)c1cccc2c1OC(C)(C(C)(C)C)O2 (stereo partly drawn) | inactive | inactive | inactive | 27 | 40 | 55 | Active | inactive | inactive | inactive | inactive | inactive | inactive | inactive | inactive | inactive | inactive | inactive | pKi [26]: 5.55; pKi [27]: 5.99; Activity ([12]; Homo sapiens): Active
3 | CCCCC/C=C\C/C=C\C/C=C\C/C=C\CCCC(=O)N[C@H](C)CO | 33% | – | – | – | – | – | – | 5% | 20% | 28% | 5% | 20% | 28% | 10% | 25% | 33% | 10% | 25% | –
